In ChEMBL document CHEMBL2150974 (J Med Chem, 2012):
Calls of active or inactive are those of the source. No cut-off for these calls is given here.

Legend:
[1] = system: Serine/threonine-protein kinase B-raf (Homo sapiens), P15056 [V600E]; assay: Inhibition of BRAF V600E mutant at 10 uM
[2] = target: Focal adhesion kinase 1 (Homo sapiens) (UniProt Q05397); assay: Inhibition of FAK at 10 uM
[3] = target: RAC-alpha serine/threonine-protein kinase (Homo sapiens) (UniProt P31749); assay: Inhibition of AKT1 at 10 uM
[4] = target: Serine/threonine-protein kinase PLK1 (Homo sapiens) (UniProt P53350); assay: Inhibition of PLK1 at 10 uM
[5] = target: Hepatocyte growth factor receptor (Homo sapiens) (UniProt P08581); assay: Inhibition of MET at 10 uM
[6] = target: Casein kinase II subunit alpha (Homo sapiens) (UniProt P68400); assay: Inhibition of CK2alpha1 at 10 uM
[7] = target: Insulin receptor (Homo sapiens) (UniProt P06213); assay: Inhibition of INSR at 10 uM
[8] = target: BDNF/NT-3 growth factors receptor (Homo sapiens) (UniProt Q16620); assay: Inhibition of TRKB at 10 uM
[9] = target: T1, NUAK family SNF1-like kinase 1 (Homo sapiens) (UniProt O60285); assay: Inhibition of ARK5 at 10 uM
T1 sequence (whole entry): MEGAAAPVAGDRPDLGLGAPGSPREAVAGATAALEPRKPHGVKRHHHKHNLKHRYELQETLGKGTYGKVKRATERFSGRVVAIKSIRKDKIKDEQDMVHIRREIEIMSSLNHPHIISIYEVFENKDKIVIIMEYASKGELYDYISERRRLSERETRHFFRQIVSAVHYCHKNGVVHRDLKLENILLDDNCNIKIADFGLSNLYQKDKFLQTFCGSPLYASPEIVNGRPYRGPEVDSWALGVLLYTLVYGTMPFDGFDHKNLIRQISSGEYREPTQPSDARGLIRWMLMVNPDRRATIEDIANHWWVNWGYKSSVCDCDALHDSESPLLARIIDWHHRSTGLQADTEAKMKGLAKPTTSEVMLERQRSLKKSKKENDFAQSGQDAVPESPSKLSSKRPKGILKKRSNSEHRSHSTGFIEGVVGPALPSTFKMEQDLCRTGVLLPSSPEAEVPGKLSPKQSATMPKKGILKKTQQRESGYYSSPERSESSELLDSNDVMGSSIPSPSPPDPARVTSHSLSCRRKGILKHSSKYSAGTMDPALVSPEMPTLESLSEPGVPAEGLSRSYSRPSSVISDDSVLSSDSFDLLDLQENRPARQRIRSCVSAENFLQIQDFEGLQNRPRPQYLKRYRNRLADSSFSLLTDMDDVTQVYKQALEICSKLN

[10] = target: Aurora kinase B (Homo sapiens) (UniProt Q96GD4); assay: Inhibition of AuroraB at 10 uM
[11] = target: T2, Mitogen-activated protein kinase 14 (Homo sapiens, UniProt Q16539); assay: Inhibition of p38alpha by immunosorbent based kinase assay
[12] = target: Proto-oncogene tyrosine-protein kinase Src (Homo sapiens) (UniProt P12931); assay: Inhibition of SRC at 10 uM
[13] = target: Vascular endothelial growth factor receptor 2 (Homo sapiens) (UniProt P35968); assay: Inhibition of VEGFR2 at 10 uM
[14] = target: T2, Mitogen-activated protein kinase 14; assay: Inhibition of p38alpha-dependent TNFalpha production in human whole blood at 100 uM
In short: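 Freshly drawn human whole blood, used diluted so that serum albumin and other plasma proteins are present; inhibition of TNF-α release from the blood's immune cells measured.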

[15] = target: Serine/threonine-protein kinase N1 (Homo sapiens) (UniProt Q16512); assay: Inhibition of PRK1 at 10 uM
[16] = target: T3, Serine/threonine-protein kinase PLK4 (Homo sapiens) (UniProt O00444); assay: Inhibition of SAK at 10 uM
T3 sequence (whole entry): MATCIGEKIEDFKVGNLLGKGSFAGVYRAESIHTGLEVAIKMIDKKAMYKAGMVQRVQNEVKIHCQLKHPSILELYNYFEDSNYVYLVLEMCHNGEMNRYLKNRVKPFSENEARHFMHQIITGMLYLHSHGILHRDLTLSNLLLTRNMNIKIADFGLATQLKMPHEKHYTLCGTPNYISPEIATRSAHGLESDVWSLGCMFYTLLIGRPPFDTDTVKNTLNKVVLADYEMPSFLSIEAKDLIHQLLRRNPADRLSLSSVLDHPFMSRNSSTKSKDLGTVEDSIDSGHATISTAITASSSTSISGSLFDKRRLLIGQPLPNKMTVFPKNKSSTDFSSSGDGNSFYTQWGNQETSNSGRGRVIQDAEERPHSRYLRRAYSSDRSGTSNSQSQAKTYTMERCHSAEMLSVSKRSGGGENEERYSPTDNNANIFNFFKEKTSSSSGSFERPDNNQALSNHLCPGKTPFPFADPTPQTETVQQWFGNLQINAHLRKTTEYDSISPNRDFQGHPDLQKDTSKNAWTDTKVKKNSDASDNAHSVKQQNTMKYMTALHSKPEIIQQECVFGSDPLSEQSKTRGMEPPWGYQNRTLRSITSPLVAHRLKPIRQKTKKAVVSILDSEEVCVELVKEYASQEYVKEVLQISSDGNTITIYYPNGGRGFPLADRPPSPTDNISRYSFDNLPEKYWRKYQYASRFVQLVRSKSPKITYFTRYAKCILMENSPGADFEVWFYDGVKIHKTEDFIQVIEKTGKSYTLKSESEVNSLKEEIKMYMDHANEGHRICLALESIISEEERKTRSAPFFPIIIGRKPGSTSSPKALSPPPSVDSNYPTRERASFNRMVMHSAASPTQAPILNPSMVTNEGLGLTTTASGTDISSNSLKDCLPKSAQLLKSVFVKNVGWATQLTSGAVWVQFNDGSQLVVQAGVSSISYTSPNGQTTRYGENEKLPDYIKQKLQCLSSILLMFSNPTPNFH

[17] = target: Insulin-like growth factor 1 receptor (Homo sapiens) (UniProt P08069); assay: Inhibition of IGF1R at 10 uM
[18] = target: Tyrosine-protein kinase receptor UFO (Homo sapiens) (UniProt P30530); assay: Inhibition of AXL at 10 uM
[19] = target: T2, Mitogen-activated protein kinase 14; assay: Inhibition of p38alpha at 10 uM by immunosorbent based kinase assay

Chain of RAC-alpha serine/threonine-protein kinase (Homo sapiens) (P31749 whole entry): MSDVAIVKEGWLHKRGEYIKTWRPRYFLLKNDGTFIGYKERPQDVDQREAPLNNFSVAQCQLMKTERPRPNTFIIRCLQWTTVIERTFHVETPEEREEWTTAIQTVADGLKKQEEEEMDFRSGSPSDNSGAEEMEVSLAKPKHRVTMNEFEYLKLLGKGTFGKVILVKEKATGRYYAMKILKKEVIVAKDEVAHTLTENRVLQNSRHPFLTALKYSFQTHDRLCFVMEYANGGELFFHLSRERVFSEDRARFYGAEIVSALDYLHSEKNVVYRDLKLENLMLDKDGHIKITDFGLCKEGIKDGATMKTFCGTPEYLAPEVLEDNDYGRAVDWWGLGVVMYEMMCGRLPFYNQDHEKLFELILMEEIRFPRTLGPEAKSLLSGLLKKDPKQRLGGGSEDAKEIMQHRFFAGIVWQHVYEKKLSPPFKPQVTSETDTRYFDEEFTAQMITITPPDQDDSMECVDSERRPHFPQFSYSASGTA
Chain of Insulin-like growth factor 1 receptor (Homo sapiens) (P08069 31-736 limits assumed): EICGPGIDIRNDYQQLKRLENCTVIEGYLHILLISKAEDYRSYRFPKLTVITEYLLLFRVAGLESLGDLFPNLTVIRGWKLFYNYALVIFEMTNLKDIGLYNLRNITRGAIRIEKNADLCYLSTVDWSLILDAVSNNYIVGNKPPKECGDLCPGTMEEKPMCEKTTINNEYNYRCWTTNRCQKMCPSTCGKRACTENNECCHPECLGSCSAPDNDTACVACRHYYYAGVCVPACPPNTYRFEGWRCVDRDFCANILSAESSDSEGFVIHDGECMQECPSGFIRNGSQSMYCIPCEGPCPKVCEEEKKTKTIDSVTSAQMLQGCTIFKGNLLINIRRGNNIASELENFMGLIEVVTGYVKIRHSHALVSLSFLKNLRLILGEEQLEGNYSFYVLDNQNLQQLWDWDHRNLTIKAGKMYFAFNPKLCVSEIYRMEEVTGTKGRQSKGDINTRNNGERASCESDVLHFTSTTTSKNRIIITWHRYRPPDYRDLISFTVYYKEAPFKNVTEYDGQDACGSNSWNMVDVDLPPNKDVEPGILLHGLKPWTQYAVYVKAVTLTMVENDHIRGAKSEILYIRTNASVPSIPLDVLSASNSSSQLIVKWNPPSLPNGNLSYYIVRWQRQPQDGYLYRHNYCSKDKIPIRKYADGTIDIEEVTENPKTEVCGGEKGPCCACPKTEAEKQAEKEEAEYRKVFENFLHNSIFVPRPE
Chain of Insulin-like growth factor 1 receptor (Homo sapiens) (P08069 741-1367 limits assumed): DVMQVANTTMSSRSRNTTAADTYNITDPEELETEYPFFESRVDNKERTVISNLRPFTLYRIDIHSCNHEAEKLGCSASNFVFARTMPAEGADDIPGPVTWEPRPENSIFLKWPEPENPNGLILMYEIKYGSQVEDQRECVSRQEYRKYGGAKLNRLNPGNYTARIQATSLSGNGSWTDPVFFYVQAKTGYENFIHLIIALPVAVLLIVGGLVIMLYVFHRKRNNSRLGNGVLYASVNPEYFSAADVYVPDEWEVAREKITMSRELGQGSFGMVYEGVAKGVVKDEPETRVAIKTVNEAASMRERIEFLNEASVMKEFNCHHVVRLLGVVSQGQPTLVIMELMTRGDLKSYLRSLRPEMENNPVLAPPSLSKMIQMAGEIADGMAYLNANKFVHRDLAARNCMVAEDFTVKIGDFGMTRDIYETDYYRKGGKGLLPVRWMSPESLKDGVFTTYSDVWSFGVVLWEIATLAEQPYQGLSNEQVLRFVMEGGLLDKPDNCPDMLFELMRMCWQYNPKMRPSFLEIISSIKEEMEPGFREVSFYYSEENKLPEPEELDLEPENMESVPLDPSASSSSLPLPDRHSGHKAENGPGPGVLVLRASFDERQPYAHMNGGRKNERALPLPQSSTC
Chain of Focal adhesion kinase 1 (Homo sapiens) (Q05397 2-1052 limits assumed): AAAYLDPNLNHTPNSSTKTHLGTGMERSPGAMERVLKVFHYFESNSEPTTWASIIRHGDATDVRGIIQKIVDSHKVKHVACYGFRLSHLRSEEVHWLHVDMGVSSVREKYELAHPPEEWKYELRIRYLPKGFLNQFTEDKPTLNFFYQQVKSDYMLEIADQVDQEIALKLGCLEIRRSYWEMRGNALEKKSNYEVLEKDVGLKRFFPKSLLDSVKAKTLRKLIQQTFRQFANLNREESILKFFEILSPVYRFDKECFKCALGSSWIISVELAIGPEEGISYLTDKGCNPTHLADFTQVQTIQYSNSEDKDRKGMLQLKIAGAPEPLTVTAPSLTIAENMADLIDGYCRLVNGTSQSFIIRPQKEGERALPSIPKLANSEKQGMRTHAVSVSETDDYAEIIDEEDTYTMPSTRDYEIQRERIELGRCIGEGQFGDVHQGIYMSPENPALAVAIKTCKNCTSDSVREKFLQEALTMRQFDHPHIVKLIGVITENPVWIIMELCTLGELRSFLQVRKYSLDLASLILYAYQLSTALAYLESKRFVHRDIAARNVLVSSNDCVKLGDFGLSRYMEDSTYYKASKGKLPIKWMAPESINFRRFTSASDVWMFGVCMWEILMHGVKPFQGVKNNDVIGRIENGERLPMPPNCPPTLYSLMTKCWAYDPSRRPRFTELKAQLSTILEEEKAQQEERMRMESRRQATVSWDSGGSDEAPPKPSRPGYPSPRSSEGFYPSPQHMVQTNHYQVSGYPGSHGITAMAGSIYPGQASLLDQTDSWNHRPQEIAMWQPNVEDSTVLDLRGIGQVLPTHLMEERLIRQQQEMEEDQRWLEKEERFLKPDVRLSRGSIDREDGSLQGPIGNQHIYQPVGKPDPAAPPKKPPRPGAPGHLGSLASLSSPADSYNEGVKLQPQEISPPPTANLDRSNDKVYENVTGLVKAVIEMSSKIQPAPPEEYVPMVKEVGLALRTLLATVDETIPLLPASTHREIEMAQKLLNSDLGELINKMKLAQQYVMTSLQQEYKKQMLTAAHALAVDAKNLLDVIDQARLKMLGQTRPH
Chain of Serine/threonine-protein kinase PLK1 (Homo sapiens) (P53350 whole entry): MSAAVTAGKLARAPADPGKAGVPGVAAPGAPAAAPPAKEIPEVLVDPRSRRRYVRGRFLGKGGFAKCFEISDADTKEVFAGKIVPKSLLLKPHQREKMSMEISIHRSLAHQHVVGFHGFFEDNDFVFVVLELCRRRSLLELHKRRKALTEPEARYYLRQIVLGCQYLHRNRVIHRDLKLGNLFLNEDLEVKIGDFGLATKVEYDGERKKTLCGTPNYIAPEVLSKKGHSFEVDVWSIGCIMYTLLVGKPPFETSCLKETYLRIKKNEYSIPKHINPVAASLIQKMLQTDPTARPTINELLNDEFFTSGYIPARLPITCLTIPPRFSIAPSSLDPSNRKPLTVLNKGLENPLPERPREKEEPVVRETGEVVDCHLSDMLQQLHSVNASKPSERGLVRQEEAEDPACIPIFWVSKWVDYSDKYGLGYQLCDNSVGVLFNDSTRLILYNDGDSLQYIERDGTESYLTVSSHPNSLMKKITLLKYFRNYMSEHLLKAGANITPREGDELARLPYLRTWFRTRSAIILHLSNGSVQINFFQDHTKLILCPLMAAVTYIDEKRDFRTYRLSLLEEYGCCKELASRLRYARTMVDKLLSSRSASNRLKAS
Chain of Serine/threonine-protein kinase B-raf (Homo sapiens), P15056 [V600E] (P15056 whole entry V600E): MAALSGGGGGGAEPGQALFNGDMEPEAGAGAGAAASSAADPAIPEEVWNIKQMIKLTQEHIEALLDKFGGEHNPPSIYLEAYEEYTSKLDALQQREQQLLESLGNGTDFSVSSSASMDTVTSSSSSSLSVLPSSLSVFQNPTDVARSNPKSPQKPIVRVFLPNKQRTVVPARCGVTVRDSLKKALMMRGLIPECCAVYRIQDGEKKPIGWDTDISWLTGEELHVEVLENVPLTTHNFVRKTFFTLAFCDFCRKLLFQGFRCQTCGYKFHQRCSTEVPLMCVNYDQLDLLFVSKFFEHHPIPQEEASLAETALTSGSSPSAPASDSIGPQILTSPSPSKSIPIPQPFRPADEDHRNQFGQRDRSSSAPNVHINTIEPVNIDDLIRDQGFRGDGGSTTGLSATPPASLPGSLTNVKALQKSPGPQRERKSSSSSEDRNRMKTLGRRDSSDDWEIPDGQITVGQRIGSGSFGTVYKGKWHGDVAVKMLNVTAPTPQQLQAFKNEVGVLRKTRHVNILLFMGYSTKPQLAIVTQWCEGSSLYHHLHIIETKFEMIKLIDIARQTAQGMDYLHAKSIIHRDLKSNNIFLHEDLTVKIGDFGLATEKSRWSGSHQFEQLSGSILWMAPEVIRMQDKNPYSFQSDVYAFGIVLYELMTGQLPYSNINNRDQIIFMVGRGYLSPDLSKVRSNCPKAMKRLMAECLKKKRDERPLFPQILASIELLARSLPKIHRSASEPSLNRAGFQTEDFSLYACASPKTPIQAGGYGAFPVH
Chain of Casein kinase II subunit alpha (Homo sapiens) (P68400 whole entry, looked up): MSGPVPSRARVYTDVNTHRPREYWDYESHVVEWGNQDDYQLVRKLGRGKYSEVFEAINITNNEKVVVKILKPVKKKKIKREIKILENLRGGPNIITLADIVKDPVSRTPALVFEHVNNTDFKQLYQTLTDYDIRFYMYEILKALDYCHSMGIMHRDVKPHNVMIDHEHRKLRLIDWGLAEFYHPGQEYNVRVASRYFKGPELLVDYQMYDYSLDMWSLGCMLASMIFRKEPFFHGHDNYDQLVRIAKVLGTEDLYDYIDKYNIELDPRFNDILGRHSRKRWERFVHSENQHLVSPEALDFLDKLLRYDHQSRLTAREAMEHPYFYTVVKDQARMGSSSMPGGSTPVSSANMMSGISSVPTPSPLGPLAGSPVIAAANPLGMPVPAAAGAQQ
T2 sequence (Q16539 whole entry): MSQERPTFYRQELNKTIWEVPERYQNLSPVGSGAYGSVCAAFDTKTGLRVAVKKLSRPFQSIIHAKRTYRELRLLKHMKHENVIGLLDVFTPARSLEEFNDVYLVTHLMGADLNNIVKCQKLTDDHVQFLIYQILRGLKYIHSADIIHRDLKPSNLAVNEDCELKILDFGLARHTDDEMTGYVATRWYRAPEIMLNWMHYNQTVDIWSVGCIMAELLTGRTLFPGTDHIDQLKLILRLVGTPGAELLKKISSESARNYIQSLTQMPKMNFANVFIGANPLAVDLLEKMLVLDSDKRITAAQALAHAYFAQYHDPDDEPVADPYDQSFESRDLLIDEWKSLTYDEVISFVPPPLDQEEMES

inhibition [1]	inhibition [2]	inhibition [3]	inhibition [4]	inhibition [5]	inhibition [6]	inhibition [7]	inhibition [8]	inhibition [9]	inhibition [10]	IC50 [11] [nM]	inhibition [12]	inhibition [13]	inhibition [14] [%]	inhibition [15]	inhibition [16]	inhibition [17]	inhibition [18]	inhibition [19] [%]	SMILES
inactive	inactive	inactive	inactive	inactive	inactive	inactive	inactive	inactive	inactive	440	inactive	inactive	40	inactive	inactive	inactive	inactive	–	CC1(C)OC[C@H](COc2cccc3c2CCc2cc(Nc4ccc(F)cc4F)ccc2C3=O)O1
inactive	inactive	inactive	inactive	inactive	inactive	inactive	inactive	inactive	inactive	–	inactive	inactive	–	inactive	inactive	inactive	inactive	21	COc1ccc2ccc3cc(Nc4ccc(F)cc4F)ccc3c(=O)c2c1
inactive	inactive	inactive	inactive	inactive	inactive	inactive	inactive	inactive	inactive	–	inactive	inactive	–	inactive	inactive	inactive	inactive	32	COc1ccc2c(c1)C(=O)c1ccc(-c3ccccc3)cc1CC2
